SENP8 block-1: inhibitors of human SENP8 protease | Q96LD8 | recombinant SENP8, Nedd8 substrate fluorescence | inhibition, % at 20 µM | 360,000 compounds, 0.64% hits | AID 602440; in the data active means inhibition mostly above about 40%, no sharp cut-off; inactive means mostly below about 27%
Target sequence (Q96LD8 whole entry, looked up): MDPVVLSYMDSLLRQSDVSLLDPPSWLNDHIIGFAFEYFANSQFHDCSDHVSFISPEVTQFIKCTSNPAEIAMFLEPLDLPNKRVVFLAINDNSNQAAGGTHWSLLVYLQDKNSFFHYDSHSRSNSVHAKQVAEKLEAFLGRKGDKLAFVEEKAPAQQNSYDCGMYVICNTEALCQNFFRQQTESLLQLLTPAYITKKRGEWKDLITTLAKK
SENP8 block-2: SENP8 protease inhibition. 330,000 compounds, 1.2% hits. purified SENP8, Z-RLRGG-aminoluciferin cleavage, luminescence. inhibition, % at 10 µM. Q96LD8; in the data active means inhibition above about 50%
SENP7 block: blocks the human protease SENP7 | recombinant SENP7, Z-RLRGG-aminoluciferin luminescence, 40 min | AID 434973 | Q9BQF6 | inhibition, % at 5 µM | 330,000 compounds, 1.5% hits;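 active means inhibition above about 50% at the single test dose, limit read from the data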;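 further: plate controls were DMSO with enzyme for no effect and no enzyme buffer wells for full effect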
SENP6 inh: inhibitors of human SENP6 protease | AID 2599 | inhibition, % at 10 µM | Recombinant SENP6 catalytic domain, aminoluciferin luminescence | Q9GZR1 | 330,000 compounds, 1.8% hits;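 active means inhibition above about 50% at the single tested dose, limit read from the data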;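 further: plate controls were DMSO wells with enzyme for no effect and DMSO wells lacking enzyme for full effect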
SENP1 FRET inh: SENP1 (human) catalytic domain inhibition. recombinant SENP1 catalytic domain, CyPet-SUMO1-YPet FRET cleavage. inhibition, % at 10 µM. 360,000 compounds, 0.21% hits. AID 624204;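 active means inhibition at least 30% at 10 µM, raw YFP signal under a set limit, fluorescence ratio 0.5 to 1.5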;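 further: 0% = enzyme with DMSO and 100% = no enzyme wells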
Target sequence (Q9P0U3 419-644 limits assumed): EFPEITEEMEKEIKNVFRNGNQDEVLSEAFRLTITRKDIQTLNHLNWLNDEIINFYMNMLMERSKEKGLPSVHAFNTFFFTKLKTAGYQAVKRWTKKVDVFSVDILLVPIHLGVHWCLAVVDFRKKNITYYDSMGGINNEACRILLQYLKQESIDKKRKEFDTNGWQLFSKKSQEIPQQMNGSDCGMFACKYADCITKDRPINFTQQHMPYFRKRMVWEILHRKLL
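Test system: hSENP1 catalytic domain, recombinant; Amount: 20 pM final SENP1 enzyme; Medium: Tris pH 8 buffer plus EDTA, NaCl, BME, BSA, NP40, catalase; Schedule: 50 min enzyme reaction, room temperature, light-protected; Technique: FRET fluorescence in CFP and YFP emission channels; Controls: no-enzyme wells low, DMSO-plus-enzyme wells high control.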
SENP8 conf: confirmation of human SENP8 protease inhibitors. 1,400 compounds, 15% hits. shares compounds with SENP8 block-1. purified SENP8, Nedd8-AMC/pro-Nedd8 cleavage fluorescence, 30 min. inhibition, % at 25 µM; in the data active means inhibition mostly above about 39%, no sharp cut-off; inactive means mostly below about 34%
* = called active by the depositor; i = inactive; · = not tested or not shown. Compounds with a hit are over-represented: about 2.5% of the library has one in this group of screens.

SMILES	SENP8 block-1	SENP8 block-2	SENP7 block	SENP6 inh	SENP1 FRET inh	SENP8 conf
O=c1cc(CO)[nH]cc1OCc1ccccc1	46*	-5	-2	-16	1	12
CC1(OC(=O)CCc2ccccc2)C(=O)C=C2C=C3CCCN3C=C2C1=O (centres undefined)	55*	7	5	8	-12	43*
Cc1ccc(CN(C)C(=O)C2CCC(=O)N(CCc3ccccc3)C2)o1 (centres undefined)	10	6	9	8	-3	·
Nc1ncnc(Nc2ccccc2)n1	4	-11	-11	-20	0	·
Nc1cc(Cl)nc(N/N=C/c2ccccc2[N+](=O)[O-])n1	52*	9	6	-10	3	29
O=C(N/N=C/c1ccc([N+](=O)[O-])o1)c1ccccc1-n1cccc1	42*	3	2	2	-2	21
CSc1nc(-c2ccc(N(C)C)cc2)c(C#N)c(=O)n1C	-377	-8	-12	-1	-40	·
CCCCCCC(=O)Nc1ccc(S(=O)(=O)Nc2onc(C)c2C)cc1	5	-11	-15	-17	0	·
Cc1cc(C)n(-c2ccc(C(=O)N3CCN(S(=O)(=O)c4ccc(Br)cc4Cl)CC3)cc2)n1	42*	·	·	·	3	8
CC(C)Nc1nc(Nc2ccc(C(N)=O)cc2)c2sccc2n1	i	·	·	·	2	·
CC(C)(C)S(=O)(=O)/C(C#N)=C/c1cccn1S(=O)(=O)c1ccccc1	16	·	·	·	0	·
Cc1cc(=O)[nH]c(N=N/C(=N/Nc2ccccc2C)c2ccccc2)n1	2	3	3	-42	0	·
COc1ccc(CCNC(=O)CCC(=O)N2CCN(S(=O)(=O)c3ccccc3)CC2)cc1OC	48*	-10	-5	-16	-1	-5
CCCc1cc(=O)[nH]c(SCC(=O)Nc2ncc(S(=O)(=O)c3ccc([N+](=O)[O-])cc3)s2)n1	47*	0	-2	-7	0	21
COc1cc(/C=C2\SC(=S)N(CCCCC(=O)O)C2=O)ccc1OS(=O)(=O)c1ccc(C)cc1	15	-4	-2	-18	1	·
CCS(=O)(=O)NCc1csc(-c2ccccc2)n1	8	1	-1	0	4	·
CN(C)/C=C/C=C1C(=O)CCCC1=O	49*	-9	-6	-6	-1	6
CC(C)c1cccc(C(C)C)c1NC(=O)OC1CCCCC1	-8	·	·	·	-2	·
COc1ccc(C(=O)N2C=Cc3ccccc3C2C#N)cc1 (centres undefined)	50*	·	·	·	-8	74*
Cc1cc(C)n(-c2cc(N3CCN(C(=O)c4ccc(C(C)(C)C)cc4)CC3)ccc2[N+](=O)[O-])n1	45*	-1	0	-12	2	22
NC(=O)CC(NC(=O)c1ccccc1)c1ccc(NC2CCCC2)c([N+](=O)[O-])c1 (centres undefined)	41*	4	3	3	6	24
CCc1nc2oc3ccc(C)cc3c(=O)c2cc1C(=O)OC	-22	·	·	·	-11	·
c1cnc2c(-c3ccc4nccn4c3)cccc2c1	-49	·	·	·	-83	·
CCCc1nc2c3ccccc3ccn2c1Cc1ccccc1	-47	·	·	·	-2	·
C[C@H]1CN([C@@H](C)CO)C(=O)CCCn2nncc2CO[C@@H]1CN(C)C(=O)c1ccc(N2CCN(C)CC2)cc1	50*	·	·	·	4	0
SMILES	SENP8 block-1	SENP8 block-2	SENP7 block	SENP6 inh	SENP1 FRET inh	SENP8 conf
O=c1cc(-c2ccc(F)cc2)oc2ccccc12	19	-1	8	16	0	·
NC(=O)N/N=C/C=C/c1ccc(F)cc1	43*	5	-1	-39	3	25
O=[N+]([O-])c1cccc(C(=Nc2cccc(Cl)c2)NO)c1	41*	5	3	-6	2	23
Cc1ccc(NC(=O)COC(=O)c2c(C)nn(-c3ccccc3)c2C)cc1	2	-4	5	4	-3	·
Cc1cc(=O)oc(C)c1C(=O)Nc1cccc2ccccc12	43*	0	2	12	3	17
O=C(Nc1ccc(O)cc1)C1CC=CCC1 (centres undefined)	41*	-2	2	5	-2	49*
O=C(Nc1c(-c2ccccc2)[nH][nH]c1=O)c1cnccn1	40*	·	·	·	-1	37
O=c1[nH]n2c(=O)c3c([nH]c2c1N=Nc1cccc(C(F)(F)F)c1)CCCC3	56*	-6	-6	5	4	24
COc1ccccc1C(=O)N1CCN(S(=O)(=O)c2ccccc2)CC1	46*	-6	2	-12	-1	20
O=C(CNc1cccc([N+](=O)[O-])c1)N/N=C/c1ccc([N+](=O)[O-])o1	40*	8	4	2	-3	23
COc1ccc(NCc2nnc(SCC(=O)Nc3ccccc3OC)o2)cc1	46*	2	-7	-4	1	37
COc1ccc(OC)c(S(=O)(=O)N2CCC(C(=O)N3CCCC3)CC2)c1	7	9	1	-18	1	·
Fc1ccc(N/N=C/C=C/c2ccccc2)c(F)c1	-378	-13	4	37	-58	·
COC(=O)[C@@H](N)Cc1ccc(O)cc1	·	-10	-15	-14	·	·
COC(=O)c1ccc(C(=O)Nc2ccc3nc(-c4ccncc4)[nH]c3c2)cc1	-2	-8	-6	11	24	·
Cc1ccc2c(c1)-c1nc3ccccc3cc1C2=NC1CCCCC1	9	·	·	·	0	·
Cc1ccc2nc(-c3cc(N)cc(N)c3)oc2c1	-324	16	11	25	-23	·
CC1(C(=O)Nc2ccc3c(c2)OCCO3)CCN1Cc1ccc2ccccc2c1 (centres undefined)	40*	·	·	·	-1	-12
CC(C)N1C(=O)CC(Nc2cccc3cccc(N)c23)C1=O (centres undefined)	-84	·	·	·	-26	·
Cc1nc(NC(=O)c2ccc(F)cc2)sc1C(=O)Nc1ccc2c(c1)CCC2	-15	-13	45	4	0	·
O=C(CC1Nc2ccccc2NC1=O)Nc1cc(Cl)cc(Cl)c1 (centres undefined)	-301	-6	-1	-9	-25	·

High-throughput results deposited in PubChem by Sanford-Burnham Center for Chemical Genomics.
